From the M2OR odorant receptor database

molecular target: T1, UniProt L7MU75; details: stereoisomer not certain
T1 sequence (whole entry): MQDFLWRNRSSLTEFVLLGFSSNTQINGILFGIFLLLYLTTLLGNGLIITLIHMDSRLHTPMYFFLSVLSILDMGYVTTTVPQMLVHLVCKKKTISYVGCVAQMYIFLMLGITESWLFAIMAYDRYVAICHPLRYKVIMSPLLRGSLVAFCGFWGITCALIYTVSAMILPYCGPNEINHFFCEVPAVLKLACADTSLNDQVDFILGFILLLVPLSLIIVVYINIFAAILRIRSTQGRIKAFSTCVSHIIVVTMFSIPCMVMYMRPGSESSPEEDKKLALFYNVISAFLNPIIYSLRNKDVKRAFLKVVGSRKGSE
Outline: (§1)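 Each receptor–molecule pair is labelled responsive or non-responsive (inactive) according to whether the original authors judged the measured signal statistically different from baseline. The data were taken from the main text and supplementary material of published papers and checked for typos and inconsistencies. Assay methods differed by source, with transient luciferase assays in mammalian cell lines being common.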

SMILES	odorant receptor agonist call;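 also: active if original authors judged signal statistically different from baseline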
CCCC(=O)OCC	inactive
Cc1nccnc1C	inactive
CC(C)=CCCC(C)CC=O (centres undefined)	inactive
COc1nccnc1C(C)C	inactive
COc1cnccn1	inactive
CC(C)=CC1CC(C)CCO1 (centres undefined)	inactive
CCCCCC(C)(C)O	inactive
CC1=CCC2CC1C2(C)C (centres undefined)	inactive
CCc1ncc(C)nc1CC	inactive
CCc1nccnc1CC	inactive
OCc1ccccc1	inactive
COc1ccccc1	inactive
CC(C)CS	inactive
CCOc1ccccc1	inactive
CCCCCCC(C)O (centres undefined)	inactive
CCCC(C)C(=O)OCC (centres undefined)	inactive
Cc1occc1SSc1ccoc1C	inactive

SMILES	odorant receptor agonist call;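 also: active if original authors judged signal statistically different from baseline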
CCCOC(=O)CCC	inactive
CCCC(=O)OC	inactive
CCC(=O)OC	inactive
O=c1ccc2ccccc2o1	active
CC(C)C12CCC(C)(CC1)O2	inactive
O=C(Cl)CCCCCCCC(=O)Cl	inactive
CCSSCC	inactive
C=CCCCCCC	inactive
CCCCOC(=O)CCC	inactive
CCC=O	inactive
CCCCOC	inactive
O=C([O-])CCCCCCC(=O)[O-].[H+].[H+]	inactive
CC(C)CN	inactive
CC(O)c1ccccc1 (centres undefined)	inactive
CCC(C)c1nccnc1OC (centres undefined)	inactive
CCC(=O)OC(C)(C)C	inactive

molecular target: T2, UniProt L7N0P5; details: stereoisomer not certain
T2 sequence (whole entry): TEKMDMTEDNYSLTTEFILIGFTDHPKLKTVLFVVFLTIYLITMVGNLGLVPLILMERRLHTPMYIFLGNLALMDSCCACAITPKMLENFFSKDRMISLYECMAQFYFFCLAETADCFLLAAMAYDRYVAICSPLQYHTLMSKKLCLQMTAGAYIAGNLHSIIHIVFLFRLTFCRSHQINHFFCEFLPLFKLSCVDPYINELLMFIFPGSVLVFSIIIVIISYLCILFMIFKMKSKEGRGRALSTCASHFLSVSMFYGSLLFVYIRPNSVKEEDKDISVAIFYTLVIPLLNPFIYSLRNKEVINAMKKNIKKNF
Outline: as §1

SMILES	odorant receptor agonist call;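 also: active if original authors judged signal statistically different from baseline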
Cc1nccnc1C	active
COc1nccnc1C(C)C	active
COc1cnccn1	active
CCc1ncc(C)nc1CC	active
CCc1nccnc1CC	active
CCC(C)c1nccnc1OC (centres undefined)	active

molecular target: T3, UniProt L7N210; details: stereoisomer not certain
T3 sequence (whole entry): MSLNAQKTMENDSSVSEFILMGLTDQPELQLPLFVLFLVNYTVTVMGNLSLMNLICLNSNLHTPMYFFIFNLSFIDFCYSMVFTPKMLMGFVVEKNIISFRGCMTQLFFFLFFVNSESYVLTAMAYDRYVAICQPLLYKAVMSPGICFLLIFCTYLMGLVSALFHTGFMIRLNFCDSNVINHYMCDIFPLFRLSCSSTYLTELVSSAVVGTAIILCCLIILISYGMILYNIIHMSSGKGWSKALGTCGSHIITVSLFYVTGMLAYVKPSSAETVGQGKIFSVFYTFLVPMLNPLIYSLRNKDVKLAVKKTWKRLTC
Outline: as §1

SMILES	odorant receptor agonist call;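 also: active if original authors judged signal statistically different from baseline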
COc1nccnc1C(C)C	inactive
COc1cnccn1	inactive
CCc1ncc(C)nc1CC	inactive
CCc1nccnc1CC	inactive
COc1ccccc1	inactive
CC(C)CS	inactive
CCCCCCC(C)O (centres undefined)	active
CCCC(C)C(=O)OCC (centres undefined)	inactive
Cc1occc1SSc1ccoc1C	inactive
O=c1ccc2ccccc2o1	active
CCSSCC	inactive
O=C([O-])CCCCCCC(=O)[O-].[H+].[H+]	inactive
CCC(C)c1nccnc1OC (centres undefined)	inactive

molecular target: T4, UniProt Q3KPB0; details: stereoisomer not certain
T4 sequence (whole entry): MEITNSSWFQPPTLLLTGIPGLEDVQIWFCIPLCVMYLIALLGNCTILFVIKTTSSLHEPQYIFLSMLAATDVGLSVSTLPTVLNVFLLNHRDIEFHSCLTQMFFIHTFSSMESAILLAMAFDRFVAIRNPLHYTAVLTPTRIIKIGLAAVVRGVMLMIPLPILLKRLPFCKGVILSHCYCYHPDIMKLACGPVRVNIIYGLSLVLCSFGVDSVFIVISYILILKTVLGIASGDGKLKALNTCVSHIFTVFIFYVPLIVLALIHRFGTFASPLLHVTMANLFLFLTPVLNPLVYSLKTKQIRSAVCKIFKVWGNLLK
Outline: as §1

SMILES	odorant receptor agonist call;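 also: active if original authors judged signal statistically different from baseline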
COc1nccnc1C(C)C	inactive
COc1cnccn1	inactive
CCc1ncc(C)nc1CC	inactive
CCc1nccnc1CC	inactive
COc1ccccc1	inactive
CC(C)CS	inactive
CCCCCCC(C)O (centres undefined)	inactive
CCCC(C)C(=O)OCC (centres undefined)	inactive
Cc1occc1SSc1ccoc1C	inactive
CCSSCC	inactive
O=C([O-])CCCCCCC(=O)[O-].[H+].[H+]	inactive
CCC(C)c1nccnc1OC (centres undefined)	inactive
